The IC50 is the concentration needed to halve the response being measured.

The results in this text go back to ChEMBL document CHEMBL4177705, “Antiplasmodial alkaloids from bulbs of Amaryllis belladonna Steud” (Bioorg Med Chem Lett, 2018).

In one test the test system is Plasmodium falciparum. Description: Antiplasmodial activity against chloroquine-resistant ring stage Plasmodium falciparum Dd2 after 72 hrs by SYBR green 1 dye based assay. It is filed as functional, organism-based.
The subject of another test is A2780. Description: Cytotoxicity against human A2780 cells. Format: cell-based. The gist of the method: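 Antiproliferative assay on the A2780 ovarian cell line, reported as IC50 in µM.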
Setting [1] is: Plasmodium falciparum, Dd2, 72 h, read-out: IC50.
Where [2] appears, read: Homo sapiens, A2780, read-out: IC50.

A value given as a limit tells only on which side of the number the result lay.

With `O=c1c2cc3c(cc2c2cccc4ccn1c42)OCO3`, the results for the IC50 result in the test with Plasmodium falciparum and with A2780 (a2780) were “Not Active” and “Non-Toxic”, respectively.

Consider `COc1c2c(cc3c1OCO3)[C@@]13CC[N@@](C2)[C@@H]1[C@H](O)[C@H](OC)C[C@H]3O`, for which the IC50 in the test with Plasmodium falciparum (setting [1]) was 37 µM; in the test on A2780 (setting [2]), > 60 µM.

As for `COc1c2c(cc3c1OCO3)[C@]13C=C[C@H](OC)C[C@H]1[N@](C2)C[C@H]3OC(C)=O`, the IC50 is 35 µM in the test on Plasmodium falciparum (setting [1]) and > 60 µM with A2780 (setting [2]).

Regarding `COc1c2c(cc3c1OCO3)[C@]13C=C[C@H](OC)C[C@H]1[N@](C2)C[C@H]3O`, the IC50 is 7.3 µM in the test with Plasmodium falciparum (setting [1]) and > 60 µM in the test with A2780 (setting [2]).

On to `CC(=O)O[C@@H]1CC=C2CCN3Cc4cc5c(cc4[C@H]1[C@@H]23)OCO5` [ACETYLCARANINE], for which the IC50 with Plasmodium falciparum (setting [1]) was found to be 3.5 µM; with A2780 (setting [2]), 56 µM.

Regarding `C[C@@H]1CC[C@H]2[C@@H](C)C(=O)O[C@@H]3O[C@@]4(C)CC[C@@H]1[C@]32OO4` [ARTEMISININ], the IC50 in the test with Plasmodium falciparum (setting [1]) turned out to be 0.0121 µM.

As to `COC1=CC(=O)[C@@]23CCN(Cc4c2cc2c(c4OC)OCO2)[C@@H]3C1` [DISTICHAMINE], the IC50 in the test with Plasmodium falciparum (setting [1]) was > 50 µM; in the test on A2780 (setting [2]), > 60 µM.
